This note sets out measurements from ChEMBL document CHEMBL3259711, “Synthesis, anti-HIV and cytostatic evaluation of 3'-deoxy-3'-fluorothymidine (FLT) pro-nucleotides” (Bioorg Med Chem Lett, 2014).

In data set [1] the test system is Human immunodeficiency virus 2. Briefly: Antiretroviral activity against HIV-2 ROD infected in thymidine kinase-deficient human CEM cells assessed as inhibition of virus-induced giant cell formation after 4 to 5 days by microscopic analysis. It counts as functional, organism-based. Particulars: Human immunodeficiency virus 2, ISOLATE ROD, CCRF-CEM. In short, it runs like this: (§1)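 CEM cells (~3 × 10⁵/mL; wild-type or thymidine kinase-deficient) infected with 100 CCID₅₀/mL HIV-1(IIIB) or HIV-2(ROD) with serial compound dilutions; 4–5 days at 37 °C, humidified CO₂. Syncytium (giant cell) formation scored microscopically; EC₅₀ = concentration inhibiting giant cell formation by 50%. Means of at least 2–3 independent experiments.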

The test system of data set [2] is Human immunodeficiency virus 2. Briefly: Antiretroviral activity against HIV-2 ROD infected in human CEM/0 cells expressing thymidine kinase assessed as inhibition of virus-induced giant cell formation after 4 to 5 days by microscopic analysis. It counts as functional, organism-based. To be noted: Human immunodeficiency virus 2, ISOLATE ROD, CCRF-CEM. In short, it runs like this:
as §1

Data set [3] relates to CCRF-CEM. Briefly: Cytostatic activity against human CEM/0 cells expressing thymidine kinase assessed as inhibition of cell proliferation after 48 hrs by Coulter counter analysis. It is filed as functional, cell-based. The procedure, abridged: (§2)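 Tumour cells ((5–7.5) × 10⁴ per well) grown with test compound for 48 h at 37 °C, humidified CO₂; cells counted by Coulter counter. IC₅₀ = concentration inhibiting proliferation by 50%. Means of at least 2–3 independent experiments.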

Data set [4] concerns Human immunodeficiency virus 1. Briefly: Antiretroviral activity against HIV-1 3B infected in human CEM/0 cells expressing thymidine kinase assessed as inhibition of virus-induced giant cell formation after 4 to 5 days by microscopic analysis. It counts as functional, organism-based. Particulars: Human immunodeficiency virus 1, 3B, CCRF-CEM. The procedure, abridged:
as §1

Data set [5] relates to CCRF-CEM. Briefly: Cytostatic activity against thymidine kinase-deficient human CEM cells assessed as inhibition of cell proliferation after 48 hrs by Coulter counter analysis. It is filed as functional, cell-based. In short, it runs like this: as §2
Another data set deals with L1210. Briefly: Cytostatic activity against mouse L1210 cells assessed as inhibition of cell proliferation after 48 hrs by Coulter counter analysis. It is filed as functional, cell-based. Particulars: L1210, 48 h. The procedure, abridged: as §2
Data set [6] in a line: Cytostatic activity against human CEM/0 cells expressing thymidine kinase assessed as inhibition of cell proliferation at EC50 after 48 hrs by Coulter counter analysis. To be noted: ccrf-cem. It counts as cell-based.
The subject of data set [7] is CCRF-CEM. Briefly: Cytostatic activity against thymidine kinase-deficient human CEM cells assessed as inhibition of cell proliferation at EC50 after 48 hrs by Coulter counter analysis. It counts as cell-based.
In data set [8] the test system is Human immunodeficiency virus 2. Briefly: Ratio of EC50 for HIV-2 ROD infected in thymidine kinase-deficient human CEM cells to EC50 for HIV-2 ROD infected in human CEM/0 cells expressing thymidine kinase. It counts as functional, ISOLATE ROD, CCRF-CEM.

The term EC50 denotes the midpoint of the concentration-response curve. For orientation: IC50 means the midpoint of a concentration-inhibition curve. For the molecule `COC(=O)[C@H](C)NP(=O)(OC[C@H]1O[C@@H](n2cc(C)c(=O)[nH]c2=O)C[C@@H]1F)Oc1ccccc1` (some centres undefined), the EC50 was found to be 4.7 µM in data set [1], 1.3 µM in data set [2] and 0.55 µM in data set [4]. Moreover, the IC50 with CCRF-CEM [3] is over 250 µM; in the data set with CCRF-CEM [5], over 250 µM; in the data set with L1210 it was 8.2 µM.
For `CCOC(=O)[C@H](C)NP(=O)(OC[C@H]1O[C@@H](n2cc(C)c(=O)[nH]c2=O)C[C@@H]1F)Oc1ccccc1` (some centres undefined), the EC50 in data set [1] is 1.3 µM; in data set [2], 0.24 µM; in [4], 0.1 µM. In addition, the IC50 is over 250 µM in the data set on CCRF-CEM [3], over 250 µM with CCRF-CEM [5] and 4.4 µM with L1210.
In the case of `Cc1cn([C@H]2C[C@H](F)[C@@H](COP(=O)(N[C@@H](C)C(=O)OC(C)C)Oc3ccccc3)O2)c(=O)[nH]c1=O` (some centres undefined), the EC50 in [1] worked out at 28 µM; in data set [2], 1.1 µM; in data set [4], 0.75 µM. Also, the concentration for half-maximal inhibition (IC50) was 145 µM with CCRF-CEM [3], over 250 µM with CCRF-CEM [5] and 23 µM in the data set with L1210.
With `Cc1cn([C@H]2C[C@H](F)[C@@H](COP(=O)(N[C@@H](C)C(=O)OC(C)(C)C)Oc3ccccc3)O2)c(=O)[nH]c1=O` (some centres undefined), the half-maximal effective concentration (EC50) was over 50 µM in [1], 0.9 µM in data set [2] and 0.29 µM in [4]. Besides, the IC50 in the data set with CCRF-CEM [3] was 124 µM; in the data set on CCRF-CEM [5], over 250 µM; in the data set on L1210 it was 6.3 µM.
In the case of `Cc1cn([C@H]2C[C@H](F)[C@@H](COP(=O)(N[C@@H](C)C(=O)OCc3ccccc3)Oc3ccccc3)O2)c(=O)[nH]c1=O` (some centres undefined), the concentration for a half-maximal effect (EC50) in [1] was found to be 2 µM; in [2], 0.18 µM; in data set [4] it was 0.13 µM. Besides, the values for the IC50 in the data set on CCRF-CEM [3], in the data set with CCRF-CEM [5] and in the data set with L1210 were 117 µM, 172 µM and 5.8 µM, respectively.
For the molecule `COC(=O)[C@H](C)NP(=O)(OC[C@H]1O[C@@H](n2cc(C)c(=O)[nH]c2=O)C[C@@H]1F)Oc1cccc2ccccc12` (some centres undefined), the results for the EC50 in data set [1], in data set [2] and in data set [4] were 3 µM, 0.65 µM and 0.43 µM, respectively. Besides, the IC50 is 66 µM in the data set with CCRF-CEM [3], 112 µM in the data set on CCRF-CEM [5] and 3 µM in the data set with L1210.
On to `CCOC(=O)[C@H](C)NP(=O)(OC[C@H]1O[C@@H](n2cc(C)c(=O)[nH]c2=O)C[C@@H]1F)Oc1cccc2ccccc12` (some centres undefined), for which the concentration for a half-maximal effect (EC50) in data set [1] was found to be 5.2 µM; in data set [2] it was 0.18 µM; in data set [4], 0.16 µM. The IC50 in the data set with CCRF-CEM [3] was determined as 81 µM; with CCRF-CEM [5] it was 138 µM; with L1210, 6 µM.
Consider `Cc1cn([C@H]2C[C@H](F)[C@@H](COP(=O)(N[C@@H](C)C(=O)OC(C)C)Oc3cccc4ccccc34)O2)c(=O)[nH]c1=O` (some centres undefined), for which the EC50 is over 50 µM in data set [1], 1 µM in data set [2] and 0.56 µM in data set [4]. Further, the concentration for half-maximal inhibition (IC50) was 206 µM in the data set with CCRF-CEM [3], over 250 µM in the data set with CCRF-CEM [5] and 24 µM in the data set on L1210.
For the molecule `Cc1cn([C@H]2C[C@H](F)[C@@H](COP(=O)(N[C@@H](C)C(=O)OC(C)(C)C)Oc3cccc4ccccc34)O2)c(=O)[nH]c1=O` (some centres undefined), the concentration for a half-maximal effect (EC50) was over 50 µM in data set [1], 4.7 µM in [2] and 2.3 µM in data set [4]. Further, the IC50 is 148 µM in the data set on CCRF-CEM [3], over 250 µM in the data set on CCRF-CEM [5] and 36 µM in the data set on L1210.
On to `Cc1cn([C@H]2C[C@H](F)[C@@H](COP(=O)(N[C@@H](C)C(=O)OC3CCCCC3)Oc3cccc4ccccc34)O2)c(=O)[nH]c1=O` (some centres undefined), for which the figures for the half-maximal effective concentration (EC50) in [1], in data set [2] and in data set [4] were 2 µM, 0.14 µM and 0.048 µM, respectively. In addition, the figures for the half-maximal inhibitory concentration (IC50) with CCRF-CEM [3], in the data set with CCRF-CEM [5] and in the data set on L1210 were 13 µM, 20 µM and 2.9 µM, respectively. Besides, the Activity entry (in data set [6]; with CCRF-CEM [7]) was “Non-toxic” in each case.
Turning to `Cc1cn([C@H]2C[C@H](F)[C@@H](COP(=O)(N[C@@H](C)C(=O)OCC(C)(C)C)Oc3cccc4ccccc34)O2)c(=O)[nH]c1=O` (some centres undefined), the EC50 in [1] worked out at 0.87 µM; in data set [2], 0.08 µM; in data set [4], 0.032 µM. Moreover, the 50% inhibitory concentration (IC50) in the data set with CCRF-CEM [3] was found to be 14 µM; in the data set with CCRF-CEM [5], 20 µM; in the data set on L1210 it was 1.9 µM. Also, the Activity entry (in [6]; with CCRF-CEM [7]) was “Non-toxic” each time. In addition, the Ratio EC50 in data set [8] was determined as 10.
`Cc1cn([C@H]2C[C@H](F)[C@@H](COP(=O)(N[C@@H](C)C(=O)OCc3ccccc3)Oc3cccc4ccccc34)O2)c(=O)[nH]c1=O` (some centres undefined): the EC50 in data set [1] came to 2.1 µM; in [2], 0.18 µM; in data set [4] it was 0.12 µM. Moreover, the figures for the IC50 in the data set with CCRF-CEM [3], with CCRF-CEM [5] and with L1210 were 54 µM, 57 µM and 5.2 µM, respectively.
On to `COP(=O)(N[C@@H](C)C(=O)OCc1ccccc1)OC[C@H]1O[C@@H](n2cc(C)c(=O)[nH]c2=O)C[C@@H]1F` (some centres undefined), for which the EC50 in data set [1] was found to be 89 µM; in data set [2], 1.6 µM; in data set [4], 0.65 µM. The IC50 was 100 µM in the data set with CCRF-CEM [3], over 250 µM in the data set on CCRF-CEM [5] and 43 µM with L1210.
Turning to `Cc1cn([C@H]2C[C@H](F)[C@@H](COP(=O)(N[C@@H](C)C(=O)OCc3ccccc3)N[C@@H](C)C(=O)OCc3ccccc3)O2)c(=O)[nH]c1=O`, the EC50 in [1] came out at 1 µM; in data set [2], 0.13 µM; in [4], 0.036 µM. Besides, the half-maximal inhibitory concentration (IC50) in the data set on CCRF-CEM [3] was determined as 17 µM; in the data set on CCRF-CEM [5], 22 µM; with L1210, 1.2 µM. In addition, the Activity result (in [6]; in the data set on CCRF-CEM [7]) was “Non-toxic” in each case.
On to `Cc1cn([C@H]2C[C@H](F)[C@@H](COP(=O)(N[C@@H](C)C(=O)OCC(C)(C)C)N[C@@H](C)C(=O)OCC(C)(C)C)O2)c(=O)[nH]c1=O`, for which the EC50 was 20 µM in data set [1], 0.045 µM in data set [2] and 0.017 µM in [4]. The half-maximal inhibitory concentration (IC50) stood at 66 µM with CCRF-CEM [3], 43 µM with CCRF-CEM [5] and 3.8 µM in the data set on L1210.
As for `Cc1cn([C@H]2C[C@H](F)[C@@H](CO)O2)c(=O)[nH]c1=O` [ALOVUDINE], the EC50 was over 50 µM in data set [1], 0.018 µM in data set [2] and 0.0062 µM in data set [4]. The half-maximal inhibitory concentration (IC50) in the data set with CCRF-CEM [3] is 39 µM; in the data set with CCRF-CEM [5] it was over 250 µM; in the data set with L1210 it was 0.081 µM. The Ratio EC50 in [8] is over 1000.
